Six compounds from ChEMBL document CHEMBL1154602, “Toward a rational design of multitarget-directed antioxidants: merging memoquin and lipoic acid molecular frameworks” (J Med Chem, 2009) can be followed below.

Assay [1] can be described thus: Inhibition of amyloid beta (1 to 42) self-aggregation assessed as amyloid fibril formation at 10 uM by thioflavin-T based fluorometric assay. The essentials:
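Self-induced Aβ(1-42) aggregation at 50 μM, test compound at 10 μM; percent inhibition reported with SEM.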

The test system of assay [2] is T67. The experiment in a line: Antioxidant activity in human T67 cells assessed as inhibition of tert-butyl hydroperoxide-induced ROS production at 10 uM after 24 hrs by fluorescence assay in presence of 2.5 uM sulforaphane treated for 24 hrs before compound addition. The assay is classed as functional, cell-based. The method in brief: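 T67 cells pretreated with 2.5 μM sulforaphane to raise NQO1 activity; ROS formation induced by t-BuOOH; oxidized form tested at 10 μM; significance set at p ≤ 0.05 versus t-BuOOH + sulforaphane-treated cells.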

A further assay addresses Acetylcholinesterase (Homo sapiens, UniProt P22303). As to the kind of experiment: Inhibition of human recombinant AChE by Ellman's method. The method in brief: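 Human recombinant AChE. IC50 is the inhibitor concentration that decreases enzyme activity by 50%. Values are the mean of two independent measurements, each run in triplicate, with SEM.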
For assay [3], the species on record is Bos taurus. The experiment in a line: Antioxidant activity in bovine heart submitochondrial particles assessed as inhibition of antimycin A-induced ROS production at 10 uM by fluorescence assay. The assay is classed as functional. The method in brief:
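Submitochondrial particles given NADH; ROS production triggered by antimycin A addition. Quinone (oxidized) form tested at 10 μM.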

The target in a further assay is Cholinesterase (Homo sapiens, UniProt P06276). As to the kind of experiment: Inhibition of human recombinant BChE by Ellman's method. In general terms: DTNB colorimetry detects thiols as they appear.
The subject of assay [4] is T67. The experiment in a line: Antioxidant activity in human T67 cells assessed as inhibition of tert-butyl hydroperoxide-induced ROS production at 10 uM after 24 hrs by fluorescence assay. The assay is classed as functional, cell-based. The method in brief:
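T67 cells without sulforaphane pretreatment; ROS formation induced by t-BuOOH; oxidized form tested at 10 μM; significance set at p ≤ 0.05 versus t-BuOOH-treated cells.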

For assay [5], the species on record is Bos taurus. The experiment in a line: Antioxidant activity in bovine heart submitochondrial particles assessed as inhibition of antimycin A-induced ROS production at 10 uM pretreated for 30 mins with human NQO1 by fluorescence assay. Type of assay: functional. The essentials:
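Submitochondrial particles given NADH; ROS production triggered by antimycin A. Compound first reduced by 30 min preincubation with purified human NQO1 using NADH as substrate, reaction then stopped with 10 μM dicumarol; tested at 10 μM.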

Calls of active or inactive are those of the source. The rule behind the calls is not given here.

Sequence of Cholinesterase (P06276 whole entry): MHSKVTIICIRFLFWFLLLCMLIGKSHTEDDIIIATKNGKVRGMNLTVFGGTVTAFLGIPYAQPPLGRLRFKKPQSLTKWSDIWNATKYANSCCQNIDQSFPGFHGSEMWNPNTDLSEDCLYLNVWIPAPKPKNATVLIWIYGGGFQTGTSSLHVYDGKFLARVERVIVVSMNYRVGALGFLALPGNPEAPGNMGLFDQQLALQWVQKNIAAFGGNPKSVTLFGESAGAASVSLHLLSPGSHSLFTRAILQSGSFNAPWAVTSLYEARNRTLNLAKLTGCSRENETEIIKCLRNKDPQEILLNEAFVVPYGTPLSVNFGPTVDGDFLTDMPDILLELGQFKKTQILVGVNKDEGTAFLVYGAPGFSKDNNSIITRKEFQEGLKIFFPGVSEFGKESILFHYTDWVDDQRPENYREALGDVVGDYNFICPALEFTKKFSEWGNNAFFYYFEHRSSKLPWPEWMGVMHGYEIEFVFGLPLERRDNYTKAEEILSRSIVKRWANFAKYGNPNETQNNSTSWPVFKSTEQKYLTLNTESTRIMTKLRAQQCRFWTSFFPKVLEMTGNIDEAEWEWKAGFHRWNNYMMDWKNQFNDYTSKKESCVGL
Sequence of Acetylcholinesterase (P22303 whole entry): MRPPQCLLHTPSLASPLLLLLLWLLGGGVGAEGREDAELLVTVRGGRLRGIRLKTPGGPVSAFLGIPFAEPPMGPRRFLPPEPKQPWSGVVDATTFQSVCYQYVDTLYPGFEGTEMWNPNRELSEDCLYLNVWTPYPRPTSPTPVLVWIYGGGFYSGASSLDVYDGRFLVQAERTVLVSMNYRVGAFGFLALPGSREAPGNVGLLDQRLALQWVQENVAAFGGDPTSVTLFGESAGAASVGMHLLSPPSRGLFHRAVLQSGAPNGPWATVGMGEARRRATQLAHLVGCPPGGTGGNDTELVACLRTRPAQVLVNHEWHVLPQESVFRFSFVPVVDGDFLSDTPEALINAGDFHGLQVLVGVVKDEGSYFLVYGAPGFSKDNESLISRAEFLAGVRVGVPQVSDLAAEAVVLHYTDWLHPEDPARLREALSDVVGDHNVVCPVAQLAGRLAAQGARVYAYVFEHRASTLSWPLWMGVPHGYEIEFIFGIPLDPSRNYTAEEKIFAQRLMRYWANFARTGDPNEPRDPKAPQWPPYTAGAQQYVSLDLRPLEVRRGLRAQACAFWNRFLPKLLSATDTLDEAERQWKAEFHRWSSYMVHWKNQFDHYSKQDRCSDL

On to `O=C(CCCCC1CCSS1)NCCCNc1c2c(nc3cc(Cl)ccc13)CCCC2` (stereo unspecified), for which, in assay [1], the inhibition is < 10%. In addition, in the assay with T67 [2], the result was inactive.
As for `CCN(CCCNC1=CC(=O)C(NCCCNC(=O)CCCCC2CCSS2)=CC1=O)Cc1ccccc1OC` (stereo unspecified), the IC50 at Acetylcholinesterase came out at 190 nM; on Cholinesterase, 212000 nM. Besides, the result in the assay listed under Bos taurus [3], in the assay with T67 [4], in the assay listed under Bos taurus [5] and in the assay with T67 [2] was Active. Moreover, the inhibition in assay [1] was found to be 19.2%.
Turning to `CCN(CCCNC1=CC(=O)C(NCCCCCCNC(=O)CCCCC2CCSS2)=CC1=O)Cc1ccccc1OC` (stereo unspecified), the figures for the IC50 on Acetylcholinesterase and on Cholinesterase were 160 nM and 11100 nM, respectively. For the same compound, the outcome in the assay listed under Bos taurus [3], with T67 [4], in the assay listed under Bos taurus [5] and in the assay on T67 [2] was Active. For the same compound, the inhibition in assay [1] stood at 31.8%.
As to `CCN(CCCCCCNC1=CC(=O)C(NCCCNC(=O)CCCCC2CCSS2)=CC1=O)Cc1ccccc1OC` (stereo unspecified), the IC50 at Acetylcholinesterase amounted to 150 nM; at Cholinesterase, 21000 nM. In addition, the outcome in the assay listed under Bos taurus [3], in the assay on T67 [4], in the assay filed under Bos taurus [5] and with T67 [2] was Active. Moreover, the inhibition in assay [1] stood at 34.4%.
On to `CCN(CCCCCCNC1=CC(=O)C(NCCCCCCN(CC)Cc2ccccc2OC)=CC1=O)Cc1ccccc1OC` [MEMOQUIN], for which, on Acetylcholinesterase, the IC50 was 1.5 nM.
Consider `CCN(CCCCCCNC1=CC(=O)C(NCCCCCCNC(=O)CCCCC2CCSS2)=CC1=O)Cc1ccccc1OC` (stereo unspecified), for which the IC50 worked out at 100 nM on Acetylcholinesterase and 4990 nM on Cholinesterase. The result in the assay listed under Bos taurus [3], in the assay on T67 [4], in the assay filed under Bos taurus [5] and with T67 [2] was Active. Moreover, in assay [1], the inhibition came to 45.4%.

A word on the inhibition: it is the change of the read-out against control, counted positive when it falls. The IC50 is the concentration that gives 50% inhibition.
